In data set [1] the test system is Mus musculus. Description: Percentage increased life span against L1210 leukemia cells in mice (1.08 mmol/kg dosage); Toxic. It is filed as toxicity, organism-based. In outline: (§1)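 CDF1 mice (17–18 g) inoculated with L1210 lymphoid leukaemia cells per NIH protocol 1.100. A single 1.08 mmol/kg dose was given 24 h after inoculation. %ILS = (treated/control − 1) × 100 on survival times, with vehicle-treated mice as controls. Survivors beyond 30 days were counted separately.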

For data set [2], the system named is Mus musculus. The data set can be described thus: Percentage increased life span against L1210 leukemia cells in mice;(1.08 mmol/kg dosage). In kind it is functional. In outline: as §1
Data set [3] relates to DMS-114. Description: cytotoxicity against small cell lung cancer subpanel (DMS 114); Experiment 2. It is filed as functional. Conditions: Homo sapiens. In outline: (§2)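 NCI 60 human tumour cell line screen. Compound dissolved in DMSO and tested at five concentrations (10^-4–10^-8 M). Growth followed over time as percent growth, with zero-time population set to zero. Value is log10 GI50, the log molar concentration giving 50% growth inhibition. Experiment 1 and Experiment 2 are separate runs.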

The test system of data set [4] is MOLT-4. Description: cytotoxicity against leukemia subpanel (MOLT-4); Experiment 1. Conditions: Homo sapiens. In kind it is functional. The method in brief:
as §2

Data set [5] concerns RPMI-8226. Description: cytotoxicity against leukemia subpanel (RPMI-8226); Experiment 1. In kind it is functional. To be noted: Homo sapiens. In outline: as §2
Data set [6] in a line: MGDH represents the selectivity or relative sensitivity of the tumor cell panel to the drug.; Experiment 2. It is filed as functional. The method in brief:
(§3)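 NCI 60-line screen, DMSO solutions at five concentrations (10^-4–10^-8 M). Log10 GI50 was found per line. MG MID is the calculated mean over all panels. Sensitivity is expressed as the log-scale difference of a line or subpanel from that mean. Experiment 1 and Experiment 2 are separate runs.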

For data set [7], the system named is K562. The data set can be described thus: cytotoxicity against leukemia subpanel (K562); Experiment 1. To be noted: Homo sapiens. It is filed as functional. In outline: as §2
Data set [8] has as its system SR. The data set can be described thus: cytotoxicity against leukemia subpanel (SR); Experiment 1. In kind it is functional. To be noted: Homo sapiens. In outline: as §2
The subject of data set [9] is HL-60. The data set can be described thus: cytotoxicity against leukemia subpanel (HL-60 (TB)); Experiment 2. It is filed as functional. To be noted: Homo sapiens. In outline:
as §2

In data set [10] the test system is RPMI-8226. The data set can be described thus: cytotoxicity against leukemia subpanel (RPMI-8226); Experiment 2. It is filed as functional. To be noted: Homo sapiens. In outline:
as §2

The subject of data set [11] is K562. Description: cytotoxicity against leukemia subpanel (K562); Experiment 2. In kind it is functional. Conditions: Homo sapiens. The method in brief:
as §2

Data set [12] can be described thus: MGDH represents the selectivity or relative sensitivity of the tumor cell panel to the drug.; Experiment 1. In kind it is functional. In outline:
as §3

Data set [13] concerns SR. The data set can be described thus: cytotoxicity against leukemia subpanel (SR); Experiment 2. In kind it is functional. To be noted: Homo sapiens. The method in brief:
as §2

Data set [14] relates to DMS-273. Description: cytotoxicity against small cell lung cancer subpanel (DMS 273); Experiment 1. In kind it is functional. Conditions: Homo sapiens. The method in brief: as §2
In data set [15] the test system is MOLT-4. The data set can be described thus: cytotoxicity against leukemia subpanel (MOLT-4); Experiment 2. To be noted: Homo sapiens. It is filed as functional. In outline:
as §2

Data set [16] concerns CCRF-CEM. The data set can be described thus: cytotoxicity against leukemia subpanel (CCRF-CEM); Experiment 1. Conditions: Homo sapiens. In kind it is functional. In outline: as §2
Data set [17] concerns CCRF-CEM. The data set can be described thus: cytotoxicity against leukemia subpanel (CCRF-CEM); Experiment 2. It is filed as functional. Conditions: Homo sapiens. The method in brief: as §2
The subject of data set [18] is DMS-273. Description: cytotoxicity against small cell lung cancer subpanel (DMS 273); Experiment 2. It is filed as functional. To be noted: Homo sapiens. In outline: as §2
Data set [19] has as its system DMS-114. Description: cytotoxicity against small cell lung cancer subpanel (DMS 114); Experiment 1. In kind it is functional. To be noted: Homo sapiens. The method in brief: as §2
Data set [20] concerns HL-60. Description: cytotoxicity against leukemia subpanel (HL-60 (TB)); Experiment 1. It is filed as functional. Conditions: Homo sapiens. In outline:
as §2

Regarding `CN1C(OO)CCOP1(=O)N(CCCl)CCCl` (stereo unspecified), in the data set on Mus musculus [1], the ILS entry was “Toxic”.

With `O=P1(N(CCCl)CCCl)NCCCO1` (stereo unspecified) [CYCLOPHOSPHAMIDE ANHYDROUS], the ILS in the data set on Mus musculus [2] was greater than 187%.

In the case of `CCN(CC)C(=S)SC1CCOP(=O)(N(CCCl)CCCl)N1C` (stereo unspecified), the GI50 in the data set on DMS-114 [3] is 209 nM; in the data set with MOLT-4 [4], 49 nM; in the data set on RPMI-8226 [5], 331 nM; in the data set on K562 [7], 52.5 nM; in the data set on SR [8], 37.1 nM; in the data set on HL-60 [9] it was 288 nM. Also, the concentration for 50% growth inhibition (GI50) in the data set on RPMI-8226 [10] was 398 nM; with K562 [11], 87.1 nM; in the data set with SR [13], 389 nM; with DMS-273 [14], 120 nM; in the data set on MOLT-4 [15], 69.2 nM; in the data set on CCRF-CEM [16], 31.6 nM. Besides, the GI50 in the data set on CCRF-CEM [17] is 39.8 nM; with DMS-273 [18] it was 380 nM; with DMS-114 [19], 170 nM; with HL-60 [20] it was 31.6 nM. The “MGDH GI50” value in [6] was determined as 87.78; in data set [12], 69.72. In the data set with Mus musculus [2], this molecule returned an ILS greater than 92%.

These data come from ChEMBL document CHEMBL1128257, “Chemically stable N-methyl-4-(alkylthio)cyclophosphamide derivatives as prodrugs of 4-hydroxycyclophosphamide” (J Med Chem, 1995).
